{"source": "ChEMBL document CHEMBL4665870", "about": "“RNA drug discovery: Conformational restriction enhances specific modulation of the T-box riboswitch function” (Bioorg Med Chem, 2020)", "key": {"[1]": {"test": "Inhibition of tRNA-induced Escherichia coli RNA polymerase mediated T-box riboswitch transcription readthrough assessed as overall transcription in presence of RTprb and dsDNA at 100 uM by fluorescence-monitored in vitro transcription assay", "summary_of_the_method": "(§1)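 In vitro transcription with 10 nM DNA template and 0.05 U/μL E. coli RNA polymerase sigma-saturated holoenzyme. Readout by 100 nM molecular beacon, with or without 30 nM tRNA and 100 μM ligand, at 28 °C. Readthrough = fluorescence at 6 h minus 0 min. Triplicates, unpaired t-test.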"}, "[2]": {"test": "Inhibition of tRNA-induced Escherichia coli RNA polymerase mediated T-box riboswitch transcription readthrough assessed as riboswitch function in presence of RTprb and dsDNA at 100 uM by fluorescence-monitored in vitro transcription assay", "summary_of_the_method": "as §1"}, "[3]": {"test": "Binding affinity to 5'TAMRA-antiterminator RNA (unknown origin) assessed as structural changes by fluorescence-monitored ligand binding assay relative to bulge deletion AM"}, "[4]": {"test": "Effect on HEX-antiterminator RNA-DABCYL (unknown origin) thermal stability at 100 uM by measuring fluorescence by AriaMx Real-Time PCR system", "summary_of_the_method": "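100 nM fluorophore–quencher 5′-HEX-AM-3′-DABCYL with 100 μM ligand in 10 mM sodium phosphate, 0.01 mM EDTA, pH 6.5, 5% DMSO. Fluorescence read (ex 535 nm / em 555 nm) while heating 40–90 °C. Tm taken from the first derivative of the raw data.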"}, "[5]": {"test": "Induction of tRNA-5'TAMRA-antiterminator RNA (unknown origin) complex disruption using fluorescently-labeled AM at 100 uM by fluorescence anisotropy monitored complex disruption assay", "summary_of_the_method": "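Fluorescence anisotropy of 100 nM 5′-TAMRA-AM with 2.5 μM tRNA and 100 μM ligand (n = 3). Controls were AM alone (r−) and AM plus tRNA (r+), run in replicate. Significance assessed by unpaired t-test.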"}, "[6]": {"system": "T-box riboswitch antiterminator RNA (Bacillus subtilis)", "test": "Binding affinity to 5'TAMRA antiterminator C11U RNA (unknown origin) assessed as structural changes by fluorescence-monitored ligand binding assay relative to bulge deletion AM"}}, "note": "Calls of active or inactive are those of the source. The calls are words filed in the database; no cut-off is given here.", "data": [{"molecule": "CC(=O)c1ccc(NC(=O)OC[C@H]2OC(=O)N[C@@H]2CN2CCN(c3ccccc3)CC2)cc1", "values": [{"measurement": "inhibition", "setting": "[1]", "value": "inactive"}, {"measurement": "inhibition", "setting": "[2]", "value": "Active"}]}, {"molecule": "O=C(Cc1ccccc1)OC[C@@H]1OC(=O)N2CCc3c(-c4ccccc4)nnn3C[C@@H]12", "values": [{"measurement": "Activity", "setting": "[3]", "value": "Active"}, {"measurement": "inhibition", "setting": "[1]", "value": "inactive"}, {"measurement": "Activity", "setting": "[4]", "value": "inactive"}, {"measurement": "Activity", "setting": "[5]", "value": "inactive"}, {"measurement": "inhibition", "setting": "[2]", "value": "Active"}, {"measurement": "Activity", "setting": "[6]", "value": "Active"}]}, {"molecule": "CC(=O)c1ccc(NC(=O)OC[C@@H]2OC(=O)N[C@H]2CN2CCN(c3ccccc3)CC2)cc1", "values": [{"measurement": "inhibition", "setting": "[1]", "value": "inactive"}, {"measurement": "inhibition", "setting": "[2]", "value": "Active"}]}, {"molecule": "CC(=O)c1ccc(NC(=O)OC[C@@H]2OC(=O)N3CCc4c(-c5ccccc5)nnn4C[C@@H]23)cc1", "values": [{"measurement": "Activity", "setting": "[3]", "value": "Active"}, {"measurement": "inhibition", "setting": "[1]", "value": "inactive"}, {"measurement": "Activity", "setting": "[4]", "value": "inactive"}, {"measurement": "Activity", "setting": "[5]", "value": -20, "unit": "%"}, {"measurement": "inhibition", "setting": "[2]", "value": "Active"}, {"measurement": "Activity", "setting": "[6]", "value": "Active"}]}, {"molecule": "CC(=O)c1ccc(NC(=O)OC[C@H]2OC(=O)N3CCc4c(-c5ccccc5)nnn4C[C@H]23)cc1", "values": [{"measurement": "Activity", "setting": "[3]", "value": "Active"}, {"measurement": "inhibition", "setting": "[1]", "value": "inactive"}, {"measurement": "Activity", "setting": "[4]", "value": "inactive"}, {"measurement": "Activity", "setting": "[5]", "value": -28, "unit": "%"}, {"measurement": "inhibition", "setting": "[2]", "value": "Active"}, {"measurement": "Activity", "setting": "[6]", "value": "Active"}]}, {"molecule": "O=C(Cc1ccccc1)OC[C@@H]1OC(=O)N[C@H]1CN1CCN(c2ccccc2)CC1", "values": [{"measurement": "inhibition", "setting": "[1]", "value": "inactive"}, {"measurement": "inhibition", "setting": "[2]", "value": "Active"}]}, {"molecule": "O=C(Cc1ccccc1)OC[C@H]1OC(=O)N2CCc3c(-c4ccccc4)nnn3C[C@H]12", "values": [{"measurement": "Activity", "setting": "[3]", "value": "Active"}, {"measurement": "inhibition", "setting": "[1]", "value": "inactive"}, {"measurement": "Activity", "setting": "[4]", "value": "inactive"}, {"measurement": "Activity", "setting": "[5]", "value": "inactive"}, {"measurement": "inhibition", "setting": "[2]", "value": "Active"}, {"measurement": "Activity", "setting": "[6]", "value": "inactive"}]}, {"molecule": "O=C(Cc1ccccc1)OC[C@H]1OC(=O)N[C@@H]1CN1CCN(c2ccccc2)CC1", "values": [{"measurement": "inhibition", "setting": "[1]", "value": "inactive"}, {"measurement": "inhibition", "setting": "[2]", "value": "Active"}]}]}
